According to ChEMBL document CHEMBL2029262, “Receptor-ligand interaction-based virtual screening for novel Eg5/kinesin spindle protein inhibitors” (J Med Chem, 2012):
Blank lines part the entries; values can stand above or below the compound they belong to. Activity calls are given as the source filed them. The rule behind the calls is not given here.

Key:
HT-29 = assay: Growth inhibition of human HT-29 cells after 2 days by MTT assay; type: functional
Summary of the method: (§1)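 DU145 or HT29 cells in RPMI 1640 with 10% heat-inactivated FBS, 37 °C, 5% CO2. Seeded at 3 × 10^3 cells/well, exposed to a range of compound concentrations in duplicate for two days. Read-out was MTT-type tetrazolium dye for up to 4 h, overnight solubilization of formazan, then OD at 570 nm. GI50 was derived.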

DU-145 [1] = assay: Growth inhibition of human DU145 cells after 2 days by MTT assay; type: functional; summary of the method: as §1
HeLa [2] = assay: Induction of monoastral spindle formation in human HeLa cells at 25 uM after 8 hrs by immunofluorescence assay; type: functional, cell-based
Summary of the method: (§2)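 HeLa cells grown in D-MEM with 10% fetal calf serum on poly-D-lysine-coated coverslips and allowed to adhere at least 36 h. Compounds were diluted in medium from 25 mM DMSO stocks and applied for 8 h. Cells were fixed in 2% paraformaldehyde, permeabilized with 0.2% Triton X-100, and stained for β-tubulin and centromeres, with DAPI for DNA. Mitotic cells with monoastral versus bipolar spindles were counted by epifluorescence microscopy.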

[3] = target: T1, Kinesin-like protein KIF11 (Homo sapiens, UniProt P52732); assay: (§3) Inhibition of Eg5 ATPase activity by pyruvate kinase/lactate dehydrogenase-linked assay
T1 sequence (P52732 whole entry): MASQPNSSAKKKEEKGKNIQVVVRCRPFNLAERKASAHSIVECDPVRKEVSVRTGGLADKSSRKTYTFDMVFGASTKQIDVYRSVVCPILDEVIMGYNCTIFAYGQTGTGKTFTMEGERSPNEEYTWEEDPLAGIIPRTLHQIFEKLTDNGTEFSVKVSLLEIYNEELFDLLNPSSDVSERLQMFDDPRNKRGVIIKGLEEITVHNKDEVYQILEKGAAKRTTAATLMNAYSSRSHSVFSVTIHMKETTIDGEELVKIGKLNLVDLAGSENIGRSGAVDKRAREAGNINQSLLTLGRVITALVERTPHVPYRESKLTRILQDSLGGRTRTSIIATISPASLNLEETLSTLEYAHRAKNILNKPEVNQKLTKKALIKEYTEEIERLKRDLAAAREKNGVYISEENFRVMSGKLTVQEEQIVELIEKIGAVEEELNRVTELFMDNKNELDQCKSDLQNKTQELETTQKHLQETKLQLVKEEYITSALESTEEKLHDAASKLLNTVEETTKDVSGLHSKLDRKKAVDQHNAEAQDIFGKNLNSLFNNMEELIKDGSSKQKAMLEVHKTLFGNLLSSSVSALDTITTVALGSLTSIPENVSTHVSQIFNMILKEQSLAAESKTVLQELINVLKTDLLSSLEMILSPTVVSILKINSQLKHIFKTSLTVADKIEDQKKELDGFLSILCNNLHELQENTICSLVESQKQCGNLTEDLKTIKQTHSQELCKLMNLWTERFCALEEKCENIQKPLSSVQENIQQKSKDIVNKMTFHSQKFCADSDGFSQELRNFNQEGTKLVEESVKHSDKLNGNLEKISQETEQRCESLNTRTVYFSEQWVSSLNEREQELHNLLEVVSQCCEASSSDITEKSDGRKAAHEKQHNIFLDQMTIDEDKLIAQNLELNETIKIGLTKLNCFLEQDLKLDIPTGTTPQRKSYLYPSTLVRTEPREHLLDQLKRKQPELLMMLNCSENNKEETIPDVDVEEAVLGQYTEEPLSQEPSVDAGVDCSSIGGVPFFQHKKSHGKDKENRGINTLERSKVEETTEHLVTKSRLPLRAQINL
Summary of the method: (§4)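 Basal steady-state ATPase of 200 nM Eg5 2–368, measured by pyruvate kinase/lactate dehydrogenase coupling in ACES buffer pH 6.9 with Mg acetate, EGTA, EDTA and β-mercaptoethanol, at 25 °C with up to 2.0% DMSO. STLC was the positive control. Each concentration was run in triplicate and reported as mean ± SD to give IC50.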

[4] = target: T2, Kinesin heavy chain isoform 5A (Homo sapiens, UniProt Q12840); assay: Inhibition of human Kif5A ATPase activity by pyruvate kinase/lactate dehydrogenase-linked assay
T2 sequence (Q12840 whole entry): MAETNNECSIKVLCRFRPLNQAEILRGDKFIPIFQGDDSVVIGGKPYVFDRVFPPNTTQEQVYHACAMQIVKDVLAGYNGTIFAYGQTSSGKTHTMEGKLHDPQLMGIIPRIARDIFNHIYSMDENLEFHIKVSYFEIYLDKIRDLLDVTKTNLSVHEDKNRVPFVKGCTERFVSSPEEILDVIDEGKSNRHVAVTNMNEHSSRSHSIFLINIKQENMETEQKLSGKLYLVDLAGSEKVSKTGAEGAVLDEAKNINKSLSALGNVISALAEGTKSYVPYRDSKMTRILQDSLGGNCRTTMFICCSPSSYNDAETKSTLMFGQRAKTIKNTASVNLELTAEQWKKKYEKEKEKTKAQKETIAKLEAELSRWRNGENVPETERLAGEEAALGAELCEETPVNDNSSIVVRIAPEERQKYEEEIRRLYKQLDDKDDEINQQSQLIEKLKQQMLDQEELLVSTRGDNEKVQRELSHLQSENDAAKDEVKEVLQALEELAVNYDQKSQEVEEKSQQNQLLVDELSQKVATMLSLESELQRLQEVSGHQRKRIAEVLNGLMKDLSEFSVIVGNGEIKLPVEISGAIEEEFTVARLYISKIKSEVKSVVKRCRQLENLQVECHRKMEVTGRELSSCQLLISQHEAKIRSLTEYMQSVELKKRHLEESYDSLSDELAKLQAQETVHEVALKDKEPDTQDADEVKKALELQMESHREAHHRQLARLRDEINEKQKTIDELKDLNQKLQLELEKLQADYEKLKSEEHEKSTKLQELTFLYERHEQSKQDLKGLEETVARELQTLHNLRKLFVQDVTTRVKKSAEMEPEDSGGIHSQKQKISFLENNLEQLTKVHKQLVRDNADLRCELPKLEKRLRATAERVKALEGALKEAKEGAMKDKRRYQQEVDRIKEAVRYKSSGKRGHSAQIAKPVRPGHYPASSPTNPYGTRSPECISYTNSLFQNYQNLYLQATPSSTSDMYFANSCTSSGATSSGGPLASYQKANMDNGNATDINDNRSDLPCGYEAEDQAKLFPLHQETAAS
Summary of the method: (§5)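 HsKif5A or HsKif5C ATPase measured with the same pyruvate kinase/lactate dehydrogenase-linked format, at 25 °C in ACES buffer pH 6.9 with up to 2.0% DMSO. Concentrations were run in triplicate.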

[5] = target: T3, Kinesin heavy chain isoform 5C (Homo sapiens, UniProt O60282); assay: Inhibition of human Kif5C ATPase activity by pyruvate kinase/lactate dehydrogenase-linked assay; summary of the method: as §5
T3 sequence (O60282 whole entry): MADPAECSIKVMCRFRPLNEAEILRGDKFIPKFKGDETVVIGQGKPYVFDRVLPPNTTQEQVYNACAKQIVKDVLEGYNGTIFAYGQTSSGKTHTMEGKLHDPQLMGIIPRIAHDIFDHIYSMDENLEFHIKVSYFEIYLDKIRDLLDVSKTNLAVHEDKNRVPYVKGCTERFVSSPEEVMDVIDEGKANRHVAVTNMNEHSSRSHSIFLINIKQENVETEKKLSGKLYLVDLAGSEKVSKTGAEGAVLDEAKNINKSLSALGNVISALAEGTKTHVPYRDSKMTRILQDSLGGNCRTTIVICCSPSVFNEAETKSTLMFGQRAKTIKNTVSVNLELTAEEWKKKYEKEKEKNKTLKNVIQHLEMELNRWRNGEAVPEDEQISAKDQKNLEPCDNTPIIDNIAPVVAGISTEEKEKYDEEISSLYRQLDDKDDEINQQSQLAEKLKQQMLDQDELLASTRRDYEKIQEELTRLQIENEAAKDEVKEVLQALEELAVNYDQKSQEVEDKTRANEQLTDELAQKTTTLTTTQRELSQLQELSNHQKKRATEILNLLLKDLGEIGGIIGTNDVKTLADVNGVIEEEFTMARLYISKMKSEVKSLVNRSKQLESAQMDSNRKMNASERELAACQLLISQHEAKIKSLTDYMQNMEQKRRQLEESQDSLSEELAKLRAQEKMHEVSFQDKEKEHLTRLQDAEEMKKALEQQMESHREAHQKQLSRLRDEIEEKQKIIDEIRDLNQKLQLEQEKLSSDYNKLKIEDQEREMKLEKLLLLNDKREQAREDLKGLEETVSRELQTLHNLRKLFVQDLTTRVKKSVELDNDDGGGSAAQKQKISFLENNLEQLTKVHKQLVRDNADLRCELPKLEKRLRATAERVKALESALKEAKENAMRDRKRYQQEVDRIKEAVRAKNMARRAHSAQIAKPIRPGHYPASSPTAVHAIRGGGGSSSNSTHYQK

HeLa [6] = assay: Induction of monoastral spindle formation in human HeLa cells at 50 uM after 8 hrs by immunofluorescence assay; type: functional; summary of the method: as §2
DU-145 [7] = assay: Selectivity ratio of GI50 for human DU145 cells to GI50 for human HT29 cells; type: functional
[8] = target: T4, Kinesin-like protein KIF11 (Homo sapiens) (UniProt P52732); assay: as §3; parameters: concentration or dose not given beside the values; summary of the method: as §4
T4 sequence (whole entry): T1 sequence (P52732 whole entry)

HeLa [9] = assay: Induction of monoastral spindle formation in human HeLa cells assessed as interphase cells with cortical MT bundles at 25 uM after 8 hrs by immunofluorescence assay; type: functional, cell-based
HeLa [10] = assay: Induction of monoastral spindle formation in human HeLa cells assessed as cells with misaligned chromosomes at 25 uM after 8 hrs by immunofluorescence assay; type: functional, cell-based

GI50 (HT-29): inactive
GI50 (DU-145 [1]): inactive
IC50 [4]: Not Active
IC50 [5]: Not Active
IC50 ([3]; read-out: IC50): 79.1 µM
inhibition ([8]; concentration not given here): 80%
Structure (SMILES): COC(=O)c1c(C)oc2c1cc(NS(=O)(=O)c1ccc(C(=O)O)cc1)c1ccccc12
Activity (HeLa [2]): inactive

GI50 (HT-29; HT-29, 48 h): 19.6 µM
GI50 (DU-145 [1]; DU-145, 48 h): 42.3 µM
IC50 [4]: Not Active
IC50 [5]: Not Active
IC50 ([3]; read-out: IC50): 2.4 µM
inhibition ([8]; concentration not given here): 60%
Structure (SMILES): COc1ccc(NC(=O)CC2C(=O)N(c3ccccc3)C(=S)N2CCc2sccc2C)cc1 (stereo unspecified)
RatioGI50 (DU-145 [7]): 2

GI50 (HT-29; HT-29, 48 h): 4.4 µM
GI50 (DU-145 [1]; DU-145, 48 h): 21 µM
IC50 [3]: Not Active
Structure (SMILES): O=C(O)CSc1cc(NS(=O)(=O)c2ccc(C(=O)O)cc2)c2ccccc2c1O
Activity (HeLa [9]): Active

Further lines, the compound ahead of its results:

Structure (SMILES): Cc1cc(F)ccc1S(=O)(=O)N(C(=O)C1CCCCC1)c1ccc2oc(=O)sc2c1
GI50 (HT-29; HT-29, 48 h): 19.4 µM
GI50 (DU-145 [1]; DU-145, 48 h): 41.2 µM
Activity (HeLa [2]): inactive
IC50 [3]: Not Active

Structure (SMILES): COc1ccc(N2C(=O)C(CC(=O)Nc3ccccc3)N(CCc3cccs3)C2=S)cc1 (stereo unspecified)
GI50 (HT-29; HT-29, 48 h): 17.7 µM
GI50 (DU-145 [1]; DU-145, 48 h): 34.3 µM
IC50 [4]: Not Active
IC50 [5]: Not Active
Activity (HeLa [6]): 50%
RatioGI50 (DU-145 [7]): 2
IC50 ([3]; read-out: IC50): 1 µM
inhibition ([8]; concentration not given here): 60%

Structure (SMILES): Cc1ccsc1CCN1C(=S)N(c2ccc(F)cc2)C(=O)C1CC(=O)Nc1ccc(F)cc1 (stereo unspecified)
GI50 (HT-29; HT-29, 48 h): 16.7 µM
GI50 (DU-145 [1]; DU-145, 48 h): 31 µM
IC50 [4]: Not Active
IC50 [5]: Not Active
Activity (HeLa [2]): Active
RatioGI50 (DU-145 [7]): 2
IC50 ([3]; read-out: IC50): 0.6 µM
inhibition ([8]; concentration not given here): 80%

Structure (SMILES): Cc1ccc(-n2c(=O)[nH]c3c(C(N)=O)nc(-c4ccc(F)cc4F)nc32)cc1C
GI50 (HT-29; HT-29, 48 h): 9.3 µM
GI50 (DU-145 [1]; DU-145, 48 h): 8.7 µM
IC50 ([4]; read-out: IC50): 50 µM
IC50 ([5]; read-out: IC50): 50 µM
Activity (HeLa [2]): inactive
IC50 ([3]; read-out: IC50): 41.5 µM
inhibition ([8]; concentration not given here): 60%

Structure (SMILES): Cc1ccc2c(c1)-c1cc(C)nn1C(c1ccccc1F)N2 (stereo unspecified)
GI50 (HT-29): inactive
GI50 (DU-145 [1]): inactive
IC50 [4]: Not Active
IC50 [5]: Not Active
Activity (HeLa [2]): inactive
IC50 ([3]; read-out: IC50): 6.3 µM
inhibition ([8]; concentration not given here): 60%

Structure (SMILES): COC(=O)c1c(NC(=O)c2ccccc2Br)sc(C)c1C
GI50 (HT-29; HT-29, 48 h): 33.7 µM
GI50 (DU-145 [1]; DU-145, 48 h): > 100 µM
Activity (HeLa [10]): Active
inhibition [8]: inactive
